Five compounds from ChEMBL document CHEMBL5390273, “Discovery of a Hydroxylamine-Based Brain-Penetrant EGFR Inhibitor for Metastatic Non-Small-Cell Lung Cancer” (J Med Chem, 2023) can be followed below.

The source made the active and inactive calls. The calls are words filed in the database; no cut-off is given here.

Data set [1] in a line: Dissociation constant, pKa of compound by pH-metric titration method. The data set is classed as physicochemical.
Data set [2] is described as follows: Mutagenicity in Salmonella typhimurium TA1537 at 5 to 100 uM incubated for 96 hrs in presence of rat liver S9 fraction by Ames fluctuation assay. Type of data set: toxicity, subcellular. Particulars: salmonella enterica subsp. enterica serovar typhimurium, s9, 96 h, dose 5-100 µM. The procedure, abridged: (§1)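 Fluctuation format in 384-well plates at 37 °C for 96 h. Tested at 5, 10, 50 and 100 μM, 48 replicates per concentration, with and without rat liver S9. Revertant wells counted when OD430/OD570 > 1.0, compared with control by one-tailed Fisher's exact test. Parallel bacterial cytotoxicity test (OD650) at 0.6–100 μM, with growth below 60% of control flagged as cytotoxic.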

A short description of data set [3]: Mutagenicity in Salmonella typhimurium TA1537 at 5 to 100 uM incubated for 96 hrs by Ames fluctuation assay. The data set is classed as toxicity. The following applies: salmonella enterica subsp. enterica serovar typhimurium, dose 5-100 µM. The procedure, abridged:
as §1
(In general: The Ames test uses bacterial strains that need an amino acid and regain growth without it when mutated back.)

Data set [4] is described as follows: Mutagenicity in Salmonella typhimurium TA100 at 5 to 100 uM incubated for 96 hrs by Ames fluctuation assay. The data set is classed as toxicity. The following applies: salmonella enterica subsp. enterica serovar typhimurium, dose 5-100 µM. The method in brief:
as §1

Data set [5] can be described thus: Mutagenicity in Salmonella typhimurium TA98 at 5 to 100 uM incubated for 96 hrs by Ames fluctuation assay. The following applies: salmonella enterica subsp. enterica serovar typhimurium, dose 5-100 µM. Type of data set: toxicity. The method in brief:
as §1

Data set [6] is described as follows: Mutagenicity in Salmonella typhimurium TA100 at 5 to 100 uM incubated for 96 hrs in presence of rat liver S9 fraction by Ames fluctuation assay. The data set is classed as toxicity, subcellular. The following applies: salmonella enterica subsp. enterica serovar typhimurium, s9, 96 h, dose 5-100 µM. The procedure, abridged:
as §1

Data set [7] in a line: Mutagenicity in Salmonella typhimurium TA1535 at 5 to 100 uM incubated for 96 hrs in presence of rat liver S9 fraction by Ames fluctuation assay. Type of data set: toxicity, subcellular. The following applies: salmonella enterica subsp. enterica serovar typhimurium, s9, 96 h, dose 5-100 µM. The method in brief:
as §1

Data set [8] in a line: Mutagenicity in Salmonella typhimurium TA1535 at 5 to 100 uM incubated for 96 hrs by Ames fluctuation assay. The data set is classed as toxicity. The following applies: salmonella enterica subsp. enterica serovar typhimurium, dose 5-100 µM. The method in brief:
as §1

Data set [9] is described as follows: Toxicity in Sprague-Dawley rat assessed as at 1 mg/kg, iv. Particulars: in vivo.
Data set [10] is described as follows: Toxicity in Sprague-Dawley rat assessed as at 5 mg/kg, po. Particulars: in vivo.
A short description of data set [11]: Mutagenicity in Salmonella typhimurium TA98 at 5 to 100 uM incubated for 96 hrs in presence of rat liver S9 fraction by Ames fluctuation assay. Type of data set: toxicity, subcellular. The following applies: salmonella enterica subsp. enterica serovar typhimurium, s9, 96 h, dose 5-100 µM. The procedure, abridged:
as §1

Data set [12] in a line: Unbound brain-to-plasma concentration ratio in Han Wistar rat at 10 mg/kg,po and measured after 16 hrs by LC-MS/MS analysis. The data set is classed as ADME, organism-based. The following applies: read-out: K(p,uu,brain).
Data set [13] can be described thus: Toxicity in intracranial PDX BALB/c mouse model xenografted with human luciferase tagged HCC827 cells assessed as adverse clinical effects at 10 mg/kg,po BID for 21 days. Type of data set: organism-based. Particulars: in vivo, 504 h, time 21 day. The method in brief:
(§2)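 Female BALB/c nude mice given 3 × 10^5 HCC827-luc cells in 2 μL RPMI1640 into the right forebrain under anesthesia. Randomized on day 20 after inoculation, n = 10 per group. Dosed PO b.i.d. at 12 h intervals for 21 days in 1% methylcellulose, with vehicle control. Biweekly IVIS imaging 10 min after IP D-luciferin, plus biweekly body weight. Day-21 means compared by unpaired two-tailed t-test.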
(A xenograft is tissue or cells of one species grown in another, often human tumour cells in immunodeficient mice.)

The nature of data set [14]: Mutagenicity in Salmonella typhimurium TA100 at 5 to 50 uM incubated for 96 hrs by Ames fluctuation assay. Type of data set: toxicity. The following applies: salmonella enterica subsp. enterica serovar typhimurium, dose 5-50 µM. The method in brief: as §1
Data set [15] in a line: Mutagenicity in Salmonella typhimurium TA98 at 5 to 50 uM incubated for 96 hrs by Ames fluctuation assay. Particulars: salmonella enterica subsp. enterica serovar typhimurium, dose 5-50 µM. Type of data set: toxicity. The procedure, abridged: as §1
A short description of data set [16]: Mutagenicity in Salmonella typhimurium TA1537 at 5 to 50 uM incubated for 96 hrs by Ames fluctuation assay. The data set is classed as toxicity. The following applies: salmonella enterica subsp. enterica serovar typhimurium, dose 5-50 µM. The method in brief: as §1
Data set [17] can be described thus: Mutagenicity in Salmonella typhimurium TA1535 at 5 to 50 uM incubated for 96 hrs by Ames fluctuation assay. Type of data set: toxicity. Particulars: salmonella enterica subsp. enterica serovar typhimurium, dose 5-50 µM. The procedure, abridged:
as §1

The nature of data set [18]: Mutagenicity in Salmonella typhimurium TA1537 at 5 to 50 uM incubated for 96 hrs in presence of rat liver S9 fraction by Ames fluctuation assay. Type of data set: toxicity, subcellular. Particulars: salmonella enterica subsp. enterica serovar typhimurium, s9, 96 h, dose 5-50 µM. The method in brief: as §1
A short description of data set [19]: Mutagenicity in Salmonella typhimurium TA1535 at 5 to 50 uM incubated for 96 hrs in presence of rat liver S9 fraction by Ames fluctuation assay. Type of data set: toxicity, subcellular. Particulars: salmonella enterica subsp. enterica serovar typhimurium, s9, 96 h, dose 5-50 µM. The method in brief: as §1
A short description of data set [20]: AUC (0 to infinity) in Sprague-Dawley rat at 2 mg/kg, iv and measured upto 24 hrs by LC-MS/MS analysis. The data set is classed as ADME, organism-based. Also noted: dose 2 mg/kg, time < 24 hrs, route iv. The following applies: in vivo. The procedure, abridged:
(§3)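 Female BALB/c nude mice or male Sprague-Dawley rats, 6–8 weeks old, n = 3 per route. IV by tail vein in DMSO:10% captisol in saline 1:99. PO by gavage in 1% methylcellulose. […] Assayed by LC-MS/MS, non-compartmental PK, mean ± SD.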

In another data set the test system is HCC827. Nature of the data set: Antitumor activity against human luciferase tagged HCC827 cells xenografted in intracranial PDX BALB/c mouse model assessed as tumor regression at 10 mg/kg,po BID for 21 days by Bioluminescence imaging analysis. Type of data set: functional, organism-based. The following applies: time 21.0 day. The method in brief:
as §2

A short description of data set [21]: Metabolic stability in human hepatocytes assessed as metabolite formation at 10 uM incubated for 4 hrs by UHPLC-MS/MS analysis. The data set is classed as ADME, cell-based, Hepatocyte. The procedure, abridged:
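Human hepatocytes at 1.0 × 10^6 cells/mL incubated with compound at 10 μM for 0, 120 and 240 min at 37 °C. Quenched with 2 volumes of acetonitrile, centrifuged at 16,000g for 15 min, and supernatant analyzed by UHPLC-MS/MS.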

Data set [22] is described as follows: AUC (0 to infinity) in BALB/c mouse at 30 mg/kg, po and measured upto 24 hrs by LC-MS/MS analysis. Set-up: dose 30 mg/kg, time < 24 hrs, route po. The following applies: in vivo. Type of data set: ADME, organism-based. The method in brief:
as §3

A short description of data set [23]: Mutagenicity in Salmonella typhimurium TA100 at 5 to 50 uM incubated for 96 hrs in presence of rat liver S9 fraction by Ames fluctuation assay. Particulars: salmonella enterica subsp. enterica serovar typhimurium, s9, 96 h, dose 5-50 µM. Type of data set: toxicity, subcellular. The procedure, abridged: as §1
The nature of data set [24]: AUC (0 to infinity) in BALB/c mouse at 3 mg/kg, iv and measured upto 24 hrs by LC-MS/MS analysis. Particulars: in vivo. The data set is classed as ADME, organism-based. Also noted: dose 3 mg/kg, time < 24 hrs, route iv. The procedure, abridged: as §3
Data set [25] is described as follows: Toxicity in intracranial PDX BALB/c mouse model xenografted with human luciferase tagged HCC827 cells assessed as body weight loss at 10 mg/kg,po BID for 21 days. The data set is classed as organism-based. Particulars: in vivo, 504 h, time 21 day. The method in brief: as §2
Data set [26] can be described thus: Genotoxicity in Chinese hamster CHO-K1 cells at 8 to 1000 uM incubated for 4 hrs in presence of rat liver S9 fraction by micronucleus test. The data set is classed as toxicity, subcellular, Cricetulus griseus. Particulars: s9, 4 h, dose 8-1000 µM. The method in brief: (§4)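 CHO-K1 cells, 96-well format, exposed to 8–1000 μM for either 4 h at 37 °C with rat liver S9 or 24 h at 37 °C without S9. Micronuclei detected by high-content fluorescence imaging. Positive controls were cyclophosphamide 7.2 μM and mitomycin C 0.3 μM. One-tailed two-sample equal-variance t-test.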

A short description of data set [27]: Genotoxicity in Chinese hamster CHO-K1 cells at 8 to 1000 uM incubated for 24 hrs by micronucleus test. Particulars: cho-k1, 24 h, dose 8-1000 µM. The data set is classed as toxicity, cell-based, Cricetulus griseus. The procedure, abridged: as §4
A short description of data set [28]: Mutagenicity in Salmonella typhimurium TA98 at 5 to 50 uM incubated for 96 hrs in presence of rat liver S9 fraction by Ames fluctuation assay. Type of data set: toxicity, subcellular. Particulars: salmonella enterica subsp. enterica serovar typhimurium, s9, 96 h, dose 5-50 µM. The procedure, abridged: as §1

Take `NO` [HYDROXYAMINE]: the pKa – broadly, the negative logarithm of the acid dissociation constant – in data set [1] was 5.9.

Take `COc1cc2ncnc(Nc3cccc(Cl)c3F)c2cc1OCCON1CCOCC1`: the Activity entry in data set [2], in data set [3], in [4], in [5], in data set [6] and in data set [7] was “Non-Toxic” throughout. Also, the Activity entry in data set [8], in data set [9], in data set [10] and in data set [11] was “Non-Toxic” in each case.

`COc1cc2ncnc(Nc3ccc(F)c(Cl)c3)c2cc1OCCCN1CCOCC1` [GEFITINIB]: the Activity result in data set [2], in data set [3], in data set [4], in data set [5], in data set [6] and in data set [7] was “Non-Toxic” in each case. Also, the Activity result in data set [8] and in [11] was “Non-Toxic” each time. Further, the Kp uu at 16 h in data set [12] amounted to 0.009.

For `COc1cc2ncnc(Nc3cccc(Cl)c3F)c2cc1OCCON1CCN(C)CC1`, the Activity result in data set [13], in data set [14], in data set [15], in data set [16], in data set [17] and in [18] was “Non-Toxic” in each case. For the same compound, the Activity entry in [19], in data set [23], in data set [25], in data set [26], in [27] and in [28] was “Non-Toxic” each time. The AUC(0-inf) (commonly the area under the concentration-time curve extrapolated to infinity) in [20] was determined as 0.61 µM·h; in data set [22], 5.29 µM·h. Moreover, the result in the data set with HCC827 was Active. Further, the Drug metabolism in data set [21] is given as below 5%. Further, in data set [24], the exposure (AUC) – broadly, concentration integrated over time – was 0.866 µM·h.

Consider `COc1cc2ncnc(Nc3ccc(F)c(Cl)c3)c2cc1OCCON1CCOCC1`, for which the Activity result in data set [2], in data set [3], in data set [4], in data set [5], in data set [6] and in data set [7] was “Non-Toxic” in each case. Also, the Activity entry in data set [8] and in [11] was “Non-Toxic” throughout.
